# The full list was thinned out, with hits kept by preference.
# RORA inh: RORA (human) inhibition; CHO-K1 Gal4-RORA LBD luciferase reporter, luminescence; inhibition, % at 10 µM; hit rate 0.43% among 65,000;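 active = inhibition above the mean of all tested compounds plus 3 SD, cut at about 52% in these data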
#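 System: transiently transfected CHO-K1 cells, Gal4-DBD/human RORA-LBD fusion plus 5xGal4-luciferase reporter. Doses: one dose of 10 µM final. Timing: 20 h compound treatment, 37 °C. Measured by: luminescence. Evaluation: % inhibition of basal luciferase versus +RORA/-RORA DMSO controls. Benchmarks: mock-transfected cells as 100%, +RORA DMSO cells as 0%. Replicates: single test per compound.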
# Numbers stand for hits; 0 = inactive.
SMILES,RORA inh
Cc1ccc(S(=O)(=O)N(C)CCCC(=O)N2CCN(c3ccccn3)CC2)cc1,0
COc1ccc(C2NCc3ccc4c(c3-n3cccc32)OCO4)cc1O (centres undefined),0
C[C@H]1CCC/C=C/C2C[C@H](O)CC2[C@H](O)/C=C/C(=O)O1 (some centres undefined),84
CCn1nc(-c2ccccc2)nc2c(=O)n(C)c(=O)nc1-2,93
CC[C@@H]1C(=O)OC[C@@H]1Cc1cncn1C,0
CC(C(=O)N1CCC2(CC1)OCCO2)C1Sc2ccccc2NC1=O (centres undefined),0
CC(C)c1cccc(C(C)C)c1OCCn1ccnc1,0
CC1=NOC2(C)Nc3ncnn3C(c3ccccc3)C12 (centres undefined),0
O=C(C1CC(c2ccc(Cl)c(Cl)c2)=NO1)N1CCC2(CC1)OCCO2 (centres undefined),0
O=C(C1CCCO1)N1CCC2(CC1)OCCO2 (centres undefined),0

# Bioassay records as filed in PubChem.
